High-throughput results (PubChem BioAssay)
Many of the other results were omitted from the sample, so hits are more common in it than they were.
Myeloid diff 2: compounds promoting myeloid differentiation. ER-HoxA9 myeloid progenitors, lysozyme-GFP differentiation, flow cytometry. calls only at 10 µM. hit rate 1% among 360,000;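 active = normalized GFP-positive differentiation at or above the plate's own cutoff, the solvent-only control mean plus 3 SD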;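 also: cells exposed to compound for four days before flow analysis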
Xi reactivation: X-chromosome reactivation activator; XiGFP mouse fibroblasts, % GFP-positive cells imaging, 3 d; cells co-treated with 5-aza-dC sensitizer; scaled so ellipticine positive control = 100%; activation, % at 7.58 µM; hit rate 0.055% among 360,000; AID 743238;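 active = mean normalized replicate activation at least 10% and every replicate at or above 10%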;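 also: 0% = median of on-plate neutral control wells and 100% = ellipticine 6 µM median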
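Material: XiGFP fibroblasts, SV40-immortalized; Buffer or medium: DMEM containing 5-aza-dC; Compound dosing: single point; Times: 3 days compound exposure.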
ABCB6 inh 2: blocks the human ABCB6 transporter; K562-ABCB6 porphyrin accumulation, flow cytometry, 1 h; stronger effect = lower value; hit rate 0.19% among 360,000; AID 602162; Q9NP58; fluorescence ratio to DMSO, % at 10 µM;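 active = fluorescence ratio to DMSO below 75%, the collection mean minus 3 SD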;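 also: signal is porphyrin accumulated inside mitochondria; 100% equals median channel fluorescence of DMSO control wells; lower ratio means ABCB6 inhibition with less porphyrin fluorescence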
Target sequence (Q9NP58 whole entry, looked up): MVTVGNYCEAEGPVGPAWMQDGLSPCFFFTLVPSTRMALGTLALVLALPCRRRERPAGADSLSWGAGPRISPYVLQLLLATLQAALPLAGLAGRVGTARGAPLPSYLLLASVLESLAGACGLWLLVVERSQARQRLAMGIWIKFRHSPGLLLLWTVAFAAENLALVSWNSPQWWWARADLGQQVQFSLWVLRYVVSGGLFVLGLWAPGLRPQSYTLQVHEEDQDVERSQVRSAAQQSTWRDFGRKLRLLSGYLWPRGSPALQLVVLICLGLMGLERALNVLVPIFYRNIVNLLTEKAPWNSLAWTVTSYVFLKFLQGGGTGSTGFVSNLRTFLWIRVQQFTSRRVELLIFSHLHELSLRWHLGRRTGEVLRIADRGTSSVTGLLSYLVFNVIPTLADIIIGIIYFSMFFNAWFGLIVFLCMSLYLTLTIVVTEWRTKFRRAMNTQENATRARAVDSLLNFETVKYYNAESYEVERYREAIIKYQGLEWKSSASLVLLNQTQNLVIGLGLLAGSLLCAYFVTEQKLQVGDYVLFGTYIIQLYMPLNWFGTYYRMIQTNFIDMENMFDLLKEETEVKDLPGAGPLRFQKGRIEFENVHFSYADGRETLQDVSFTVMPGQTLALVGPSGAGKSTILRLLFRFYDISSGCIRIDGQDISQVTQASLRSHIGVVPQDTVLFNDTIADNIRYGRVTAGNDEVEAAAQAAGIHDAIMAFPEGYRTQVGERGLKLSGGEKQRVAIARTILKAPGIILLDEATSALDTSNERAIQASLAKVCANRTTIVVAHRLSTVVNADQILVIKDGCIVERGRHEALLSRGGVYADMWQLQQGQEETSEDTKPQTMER
Myeloid diff: compounds promoting myeloid differentiation; ER-HoxA9 myeloid progenitors, GFP/Mac1 double-positive flow; shares compounds with Myeloid diff 2; calls only; hit rate 2% among 2,300;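 active = share of green or green-and-red cells above 9 and 9% in run 1 or 4 and 3% in run 2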
GFP autofluor: compound fluorescence in myeloid differentiation counter-screen. shares compounds with Myeloid diff 2. ER-HoxA9 myeloid progenitors, no estrogen, GFP autofluorescence flow cytometry; vehicle wells 0%, positive control 100%. fluorescence response, % (no concentration beside the values). hit rate 7.4% among 2,300. AID 651707;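 active = over 5% cells positive for green fluorescent reporter, or over 2% positive for both it and APC stain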;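 also: range taken on the double positive population between DMSO and positive control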
An asterisk follows results filed as active; i = inactive; nt = no result given; + = active, no number.

SMILES	Myeloid diff 2	Xi reactivation	ABCB6 inh 2	Myeloid diff	GFP autofluor
COc1cccc(N(C(=O)CCl)C(C(=O)NCCc2ccccc2)c2cccs2)c1 (stereo not given)	i	nt	104	nt	nt
CCn1c(SCC(N)=O)nc2sc3c(c2c1=O)CCN(C)C3	i	0	97	nt	nt
CO[C@H]1CN(C)C(=O)c2ccc(NC(C)=O)cc2OC[C@@H](C)N(C(=O)c2ccccc2F)C[C@H]1C	nt	0	nt	nt	nt
O=C(NC(=S)NCCN1CCOCC1)c1cccc(Cl)c1	i	nt	88	i	0
COc1ccc(C(=O)Nn2cnc3scc(-c4cccs4)c3c2=O)c(O)c1	i	nt	102	i	0
O=C(CC1CC1)N1[C@H](CO)[C@@H](c2ccccc2)C12CN(Cc1ccncc1)C2	nt	0	nt	nt	nt
CC1CCCC(C)N1C(=O)COC(=O)c1ccccc1O (stereo not given)	i	0	94	nt	nt
O=C(Nc1cccc(F)c1)N[C@H]1CC[C@H](CCn2cc(Cc3ccccc3)nn2)O[C@@H]1CO	nt	-1	nt	nt	nt
COc1ccc(CCNc2c(C)c(C)nc3ncnn23)cc1	i	nt	98	i	0
CN1/C(=C\C(=O)C(F)F)C(C)(C)c2ccccc21	i	nt	96	nt	nt
O=C(c1ccco1)N1CCN(C(=O)C2(S(=O)(=O)c3ccc(Cl)cc3)CC2)CC1	i	nt	97	nt	nt
CCOc1ccccc1C(=O)N1CCN(c2cccc(Cl)c2)CC1	i	nt	106	i	4
NCC[C@H]1CC[C@@H](NC(=O)C2CCCC2)[C@@H](CO)O1	nt	0	nt	nt	nt
Cc1cccc(-n2ncc3c(NCc4ccco4)ncnc32)c1	+	nt	96	i	0
N#CCCSc1nc(N2CCOCC2)c2c(c1C#N)CCCC2	i	nt	92	i	0
COc1ccc(C2C(C(C)=O)=C(C)N=c3s/c(=C\c4ccco4)c(=O)n32)c(OC)c1 (stereo not given)	i	nt	97	nt	nt
COCCn1c(CN2CCN(c3cccc(Cl)c3)CC2)nc2c1c(=O)n(C)c(=O)n2C	i	0	99	nt	nt
Cc1ccc2c3c(cccc13)-c1ccccc1C2=O	i	0	98	nt	nt
COc1cc(C(=O)NCC(c2ccco2)N2CCCC2)ccc1OCc1ccc(Cl)cc1Cl (stereo not given)	+	0	98	i	4
COc1ccc(S(=O)(=O)Nc2ccc3c(c2)C(=O)N([C@H](C)CO)C[C@H](C)[C@H](CN(C)C)OCCCC[C@H](C)O3)cc1	nt	0	nt	nt	nt
Cc1cc(C)c2nc(SCC(=O)Nc3ccccc3N3CCOCC3)c(C#N)cc2c1	+	nt	100	i	0
C[C@H](CO)N1C[C@H](C)[C@H](CN(C)C(=O)Nc2ccc(C(F)(F)F)cc2)Oc2c(NS(C)(=O)=O)cccc2C1=O	nt	0	nt	nt	nt
CCOC(=O)/C=C1\SCC(=O)N1CC(=O)NC(C)C	i	nt	99	nt	nt
C[C@H]1COCn2nncc2CC[C@H](C)C(=O)N1	nt	0	nt	nt	nt
Nc1nc(-c2ccccc2)c(CC(=O)O)s1	i	0	101	nt	nt
SMILES	Myeloid diff 2	Xi reactivation	ABCB6 inh 2	Myeloid diff	GFP autofluor
CSc1ccc(/C=c2\s/c(=C\C(=O)C(C)(C)C)n(CC(=O)NCCC3=CCCCC3)c2=O)cc1	i	0	98	nt	nt
CC(=O)NC[C@H]1[C@@H](c2ccc(C3=CCCCC3)cc2)[C@@H](CO)N1C(=O)C1CCC1	nt	0	nt	nt	nt
CCN1CCc2c(sc(NC(=O)c3ccc(S(=O)(=O)N4CCCC4)cc3)c2C(=O)NC)C1	i	0	126	nt	nt
O=C(OCC(=O)c1c[nH]c2ccccc12)c1cccc(S(=O)(=O)N2CCCCCC2)c1	i	0	99	i	0
CC1(C(=O)Nc2cccc(OC(F)(F)F)c2)Cc2c(-c3cccc(C(F)(F)F)c3)ccnc2O1 (stereo not given)	i	0	97	nt	nt
Cc1cc(C)nc(/N=C(\N)Nc2ccccc2-c2ccccc2)n1	+	0	96	i	0
COc1ccc(S(=O)(=O)Nc2cccc(-c3ccc4nncn4n3)c2)cc1	i	1	97	i	0
COCCN(C(=O)CSc1nc2ccccc2s1)c1c(N)n(Cc2ccccc2)c(=O)[nH]c1=O	+	0	106	i	3
Cc1ccc(-c2csc(NC(=O)c3c(C)noc3C)n2)cc1	+	-1	99	i	0
C[C@H](CO)N1C[C@H](C)[C@@H](CN(C)C(=O)CCCN(C)C)OCCCC[C@H](C)Oc2ccc(NS(=O)(=O)c3ccccc3)cc2C1=O	nt	4	nt	nt	nt
O=C(COC(=O)c1cnccn1)c1ccc2ccccc2c1	i	nt	102	i	0
CCS(=O)(=O)c1ccc2c(c1)N(S(C)(=O)=O)CC(C(=O)NC1CC1)O2 (stereo not given)	+	nt	101	i	2
C[C@]12C=CC(=O)C=C1CC[C@H]1[C@@H]3C[C@@H](O)[C@](O)(C(=O)CO)[C@@]3(C)C[C@H](O)[C@@]12F	i	0	97	i	0
Cc1ccc(/C=[N+](/C)[O-])cc1	i	0	100	i	0
COc1ccc(OC)c(S(=O)(=O)N2CCC(C(=O)NCc3ccccc3)CC2)c1	i	nt	92	i	2
COc1ccc(S(=O)(=O)Nc2ccc3c(c2)C(=O)N([C@H](C)CO)C[C@@H](C)[C@@H](CN(C)C(=O)NC2CCCCC2)OCCCC[C@H](C)O3)cc1	nt	0	nt	nt	nt
COc1ccc(C(NC(=O)/C=C/c2ccco2)c2ccc(OC)cc2)cc1	i	0	91	nt	nt
O=C(CSc1ncnc2nc[nH]c12)c1ccc2ccccc2c1	+	nt	100	i	0
COc1ccc2c3c(n(C)c2c1)[C@@H](CO)N(C(=O)c1ccncc1)CC31CN(S(C)(=O)=O)C1	nt	0	nt	nt	nt
CCC(/C=C1\Sc2ccc(OC)cc2N1CC)=C\c1sc2ccc(OC)cc2[n+]1CCCS(=O)(=O)[O-]	i	1	101	nt	nt
CCCCCCc1cc2cc(S(=O)(=O)c3ccc(Cl)cc3)c(=O)oc2cc1O	i	0	101	nt	nt
COc1ccc(C2=NN(C(=O)CSc3nnc(-c4ccccc4F)o3)C(c3ccco3)C2)cc1 (stereo not given)	i	0	105	i	0
